We go through twelve molecules from article PMC3760157 (Bioorganic & medicinal chemistry letters, 2013).

Counter-ions that a name gives are not always drawn.

A word on the IC50: it is the midpoint of a concentration-inhibition curve.

One series is described as follows: In vitro cytotoxicity. Conditions: African green monkey, Vero cells (African green monkey kidney fibroblast). The format is cell-based. Summed up:
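Vero (African green monkey kidney) cell growth assay. […] Test compounds went up to 25 μg/mL and the doxorubicin control up to 5 μg/mL. Values are means of three independent experiments.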

The next series has as its system C. albicans ATCC 90028. As to the kind of experiment: In vitro antifungal testing. It counts as cell-based, Candida albicans. The note with it: from MIC/MFC.
The next series relates to C. albicans SC5314. Kind of series: In vivo efficacy in mouse model of systemic candidiasis. Conditions: 5 and 25 mg/kg.
Series [1] deals with C. albicans, Candida glabrata, Candida krusei, Aspergillus fumigatus, and C. neoformans. Kind of series: In vitro antifungal testing, range over all tested pathogens. The format is cell-based. Conditions: range over the five fungal pathogens. The procedure, abridged:
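Broth microdilution. MIC is the lowest concentration with no detectable growth. For MFC, 5 μL from each clear well was moved to agar and incubated at 35°C: 48 h for Candida spp. and A. fumigatus, 72 h for C. neoformans. […] Values are means of three independent experiments (two for one analogue).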

For series [2] the following is noted: patients with leishmania; cited from earlier work.
In another series the test system is fungi. The note with it: antifungal activity; cited from earlier work.

As for `CCCCCCCCCCCCCCCCOP(=O)([O-])OCC[N+](C)(C)Cc1ccccc1` [Compound 3a, N-benzyl-N,N-dimethyl-2-{[(hexadecyloxy)hydroxyphosphinyl]oxy}ethanaminium inner salt], the IC50 in the series “In vitro cytotoxicity” was > 25 µg/mL. Moreover, in the series on C. albicans ATCC 90028, the “fold less potent than amphotericin B” value is reported as 2- to 3 fold. In the series on C. albicans SC5314, the “Survival rate of mice vs PBS control, oral administration” value was “did not enhance the survival rate”. In series [1], the “MFCs, range against all tested pathogens” value was 2.5 to 15.0 µg/mL and the “MICs, range against all tested pathogens” value was 2.5 to 5.0 µg/mL.
As for `CCCCCCCCCCCCCCOP(=O)([O-])OCC[N+](C)(C)Cc1ccccc1` [Compound 3b], the IC50 in “In vitro cytotoxicity” was > 25 µg/mL.
The same measure, in the same setting: to `CCCCCCCCCCCCCCCCCCOP(=O)([O-])OCC[N+](C)(C)Cc1ccccc1` [Compound 3c] belongs > 25 µg/mL.
As for `CCCCCCCCCCCCCCCCOP(=O)([O-])OCC[N+](C)(C)Cc1ccc([N+](=O)[O-])cc1` [Compound 3d, N,N-dimethyl-N-(4-nitrobenzyl)-2-{[(hexadecyloxy)hydroxyphosphinyl]oxy}ethanaminium inner salt], the IC50 in the series “In vitro cytotoxicity” was > 25 µg/mL. In the series with C. albicans ATCC 90028, the “fold less potent than amphotericin B” value is on record as 2- to 3 fold. In series [1], the “MICs, range against all tested pathogens” value fell in the range of 2.5 to 5.0 µg/mL.
With `CCCCCCCCCCCCCCCCOP(=O)([O-])OCC[N+](C)(C)Cc1ccc(OC)cc1` [Compound 3e, N-(4-methoxybenzyl)-N,N-dimethyl-2-{[(hexadecyloxy)hydroxyphosphinyl]oxy}ethanaminium inner salt], in the series “In vitro cytotoxicity”, the IC50 is > 25 µg/mL. Also, the “MICs, range against all tested pathogens” value in series [1] was in the range of 2.5 to 5.0 µg/mL.
With `CCCCCCCCCCCCCCCCOP(=O)([O-])OCC[N+](C)(C)Cc1ccc(Cl)cc1` [Compound 3f], in the series “In vitro cytotoxicity”, the IC50 is > 25 µg/mL.
Same read-out and setting: for `CCCCCCCCCCCCCCCCOP(=O)([O-])OCC[N+](C)(C)Cc1ccc(Br)cc1` [Compound 3g] the value was > 25 µg/mL; for `CCCCCCCCCCCCCCCCOP(=O)([O-])OCC[N+](C)(C)C/C=C/c1ccccc1` [Compound 3h], > 25 µg/mL.
Same read-out and setting: for `C=CC[N+](C)(C)CCOP(=O)([O-])OCCCCCCCCCCCCCCCC` [Compound 3i] the value was > 25 µg/mL.
Regarding `COc1cccc2c1C(=O)c1c(O)c3c(c(O)c1C2=O)C[C@@](O)(C(=O)CO)C[C@@H]3O[C@H]1C[C@H](N)[C@H](O)[C@H](C)O1` [Doxorubicin, reference compound], the IC50 in “In vitro cytotoxicity” is > 5 µg/mL.
With `CCCCCCCCCCCCCCCCOP(=O)([O-])OCC[N+](C)(C)C` [Miltefosine, hexadecylphosphocholine], the IC50 in the series “In vitro cytotoxicity” was > 25 µg/mL. Further, in series [2], the “half-life, first elimination” value is 7 days and the “half-life, terminal elimination” value is listed as 31 days.
`CCCCCCCC/C=C\CCCCCCCCCCCCOP(=O)([O-])OCC[N+](C)(C)C` [erucylphosphocholine]: the “fold less potent than miltefosine” value in the series with fungi is given as 8 fold.
